FLuc inh counter – counter-screen for luciferase assay inhibitors: firefly luciferase inhibition. ATPLite firefly luciferase biochemical luminescence, 10 min. 200,000 tested, 1.5% active. inhibition, % at 10 µM. AID 1006;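 active = inhibition above about 50% when tested at 10 µM, limit read from the data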
Target sequence (P08659 whole entry, looked up): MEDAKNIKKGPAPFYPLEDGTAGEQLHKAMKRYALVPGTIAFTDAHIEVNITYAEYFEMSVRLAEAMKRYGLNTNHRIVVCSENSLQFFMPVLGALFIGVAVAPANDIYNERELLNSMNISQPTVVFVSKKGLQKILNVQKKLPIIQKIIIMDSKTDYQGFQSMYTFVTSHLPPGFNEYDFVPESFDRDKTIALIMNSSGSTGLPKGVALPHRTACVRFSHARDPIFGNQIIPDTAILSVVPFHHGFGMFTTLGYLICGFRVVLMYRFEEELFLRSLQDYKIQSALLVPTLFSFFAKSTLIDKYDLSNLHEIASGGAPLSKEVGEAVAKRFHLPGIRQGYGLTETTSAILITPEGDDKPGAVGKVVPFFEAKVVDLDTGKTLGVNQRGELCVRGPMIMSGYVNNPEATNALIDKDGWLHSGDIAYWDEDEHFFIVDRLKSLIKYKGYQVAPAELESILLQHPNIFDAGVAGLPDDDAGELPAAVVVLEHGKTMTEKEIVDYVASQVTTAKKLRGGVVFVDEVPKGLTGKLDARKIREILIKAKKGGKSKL
PPC-1+TRAIL kill – PPC-1 cancer cell killing with TRAIL present. PPC-1 cells + TRAIL, ATPLite viability luminescence. cell killing (% activity), % at 4 µM or 5 µM. 220,000 tested, 0.41% active. AID 1443;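 active = cell killing above 50% in the first pass at 4 µM, then a duplicate retest at 5 µM averaging 50% or more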;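 note: plate controls were cells with TRAIL plus DMSO for no effect and medium-only wells lacking cells for full effect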
C8 TRAIL sens – caspase-8 TRAIL sensitization; NB7+C8 cells + TRAIL, ATPlite viability luminescence; inhibition (viability loss, TRAIL sensitization), % at 10 µM; 360,000 tested, 1% active; AID 624354;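 active = compounds causing at least 50% loss of cell viability in the single-dose screen, relative to plate controls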
FLuc act counter – affects firefly luciferase, flagging false hits in luciferase stimulation screens; P08659; ATPlite luciferase biochemical, luminescence, 10 min; 0 = ATP-free wells, 1 = DMSO control; activation factor at 10 µM; 200,000 tested, under 10 active;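 active = luciferase activation factor, scaled between plate controls, of at least 2 with compound at 10 µM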
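Assay system: Luciferase/luciferin detection reagent, cell-free biochemical luciferase assay / Also added: ATP substrate / Schedule: 10 min at ambient temperature / Measured by: luminescence measurement of luciferase light output / Benchmarks: low control with PBS replacing ATP, high control enzyme plus ATP without compound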
PPC-1 tox – PPC-1 cell cytotoxicity; PPC-1 viability, ATPlite luminescence, overnight; 1,200 tested, 50% active; cytotoxicity, % at 5 µM; shares compounds with PPC-1+TRAIL kill;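 active = reconfirmed compounds whose average cytotoxicity reaches 50% or more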;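 note: 0% = DMSO-treated cells and 100% = wells holding medium but no cells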
An asterisk follows results filed as active; nt = not tested or not shown. An excerpt weighted towards active compounds, which were near 1.6% of everything screened.

SMILES	FLuc inh counter	PPC-1+TRAIL kill	C8 TRAIL sens	FLuc act counter	PPC-1 tox
O=C(Nc1cccc(-c2nc3ccccc3s2)c1)c1cccs1	1.8	0.4	0.5	1	nt
Cc1cc(/C=N/Nc2ncnc(N)c2[N+](=O)[O-])c(C)n1-c1ccccc1	nt	86.5*	85.1*	nt	87.1*
O=C(O)Cc1ccc(NC(=O)c2ccc(NC(=O)c3ccco3)cc2)cc1	0.1	-3.6	4.2	1	nt
Cc1ccc(-c2nn3c(C)nnc3s2)cc1NC(=O)c1ccc(-c2cccc(Cl)c2)o1	-4.3	27.1	7.4	1	nt
Cc1ccc2nc(-c3ccc(NC(=O)C4CCCO4)cc3)[nH]c2c1 (configuration not stated)	81.8*	65.3*	57.2*	0.2	64.5*
Nc1nc(CCl)nc(N(c2ccccc2)c2ccccc2)n1	nt	89.8*	93.5*	nt	90.5*
c1ccc(-c2nc3cc4ccccc4cc3[nH]2)nc1	95.4*	89.1*	86.3*	0	90.0*
Cc1cccc(C)c1OCC1CNC(=O)O1 (configuration not stated)	nt	nt	-1.4	nt	nt
CCc1ccc(-c2cc(C(=O)Nn3cnnc3)c3ccccc3n2)cc1	98.0*	97.0*	93.4*	0	97.0*
CCOC(=O)c1cnc(Nc2nc3ccccc3o2)nc1C	91.4*	80.5*	88.1*	0.1	78.9*
COC(=O)c1ccc(Nc2nc(C)cc(=O)[nH]2)cc1	-0.4	3.0	-4.2	1	14.6
O=[n+]1c2c(n([O-])c3cc(F)c(N4CCCC4)cc31)CCC2	nt	nt	-10.1	nt	nt
Fc1ccc(CSc2nc3ccccc3[nH]2)cc1	48.6	32.9	44.9	0.5	27.9
CCOC(=O)CSc1ncnc2c1cnn2-c1ccc(C)cc1	7.1	28.1	6.3	0.9	21.7
COc1ccc(-c2nnc(-c3ccc(C)cc3)o2)cc1	nt	nt	32.5	nt	nt
CCOc1ccc(-n2c(SCc3ccc([N+](=O)[O-])cc3)nnc2-c2ccccc2)cc1	-9.2	18.0	5.0	1.1	nt
Cc1cc(C)cc(CC2CC(=O)N(c3cc(C)ccc3C)C2=O)c1 (configuration not stated)	nt	nt	-5.7	nt	nt
COc1ccc(C(=O)O/N=C(\N)c2ccccc2)c(OC)c1	49.1	36.5	49.7	0.5	34.1
CCCCCCn1c2c(c(=N)c3c1CCC3)CCC2	-4.3	18.3	29.4	1	22.8
Cc1cc(C)c(C#N)c(SCC(=O)Nc2ccccc2C(N)=O)n1	-2.5	73.0*	49.8	1	73.6*
COc1cc(OC)c(NC(=O)CCCn2c(=O)oc3ccccc32)cc1Cl	-5.5	-3.2	23.1	1.1	nt
COc1ccc(C(C)NC(=O)C2CCCO2)cc1OC (configuration not stated)	-18.8	-6.3	-1.1	1.2	-10.7
N#CC(C#N)C(c1ccsc1)c1c(-c2ccccc2)[nH][nH]c1=O (configuration not stated)	-7.3	-12.7	-2.2	1.1	nt
COc1ccccc1/C=C/C(=O)Nc1cccc(C(C)=O)c1	17.0	9.0	-4.3	0.8	nt
Cc1nc2ccccc2c2c1C(=O)N(c1cccc(C(=O)O)c1)C2=O	-3.0	1.4	-0.5	1	nt
SMILES	FLuc inh counter	PPC-1+TRAIL kill	C8 TRAIL sens	FLuc act counter	PPC-1 tox
COc1ccc(-c2cc3c(nn2)-c2ccccc2C3=O)cc1	93.8*	89.3*	87.0*	0.1	88.9*
O=C1c2cccc3c([N+](=O)[O-])ccc(c23)C(=O)N1CCc1ccccn1	nt	24.2	43.6	nt	12.1
Oc1ccc(/C=N/N2CCN(C3c4ccccc4-c4ccccc43)CC2)cc1	nt	14.0	9.3	nt	nt
c1ccc(CN=C2NN=C(c3ccccc3)CS2)cc1	39.5	14.6	-7.5	0.6	nt
S=C(c1ccc(-c2cc(Cl)ccc2Cl)o1)N1CCCCC1	10.3	34.6	0.5	0.9	nt
COC(=O)C1=C(C)N(CC(C)C)C(=O)C1	1.1	12.9	1.1	1	12.6
O=C(OCc1ccc([N+](=O)[O-])cc1)c1cc2ccccc2oc1=O	nt	nt	0.8	nt	nt
CCN=C1NN=C(c2cc(C)n(CCc3ccccc3)c2C)CS1	-3.7	7.3	-34.7	1	nt
COc1cc(/C=N/Nc2nncn2/N=C/c2ccc(O)c(OC)c2)ccc1O	96.1*	82.8*	74.8*	0	83.4*
COc1cccc(-c2noc(-c3ccc4c(c3)OCO4)n2)c1	82.4*	59.5*	66.0*	0.2	62.2*
COc1ccc(OCc2cc(C(=O)N3CCOCC3)no2)c(Cl)c1	nt	nt	7.8	nt	nt
CC(C)NC(=O)C1(C)CCN1C(=O)C1(c2ccccc2)CCCC1 (configuration not stated)	nt	nt	1.7	nt	nt
COc1ccc(C(=O)Nc2ccccc2C(=O)N/N=C/c2ccccn2)cc1OC	nt	75.5*	84.6*	nt	75.2*
CCn1nnc(NC(=O)c2ccc(C(C)(C)C)cc2)n1	82.1*	57.4*	77.9*	0.2	42.1
Cc1ccc(-c2cc(=O)c3cc(Cl)ccc3[nH]2)cc1	56.9*	64.7*	nt	0.4	60.3*
Fc1ccccc1/C=N/Nc1nc(-c2ccccn2)nc2ccccc12	nt	61.1*	nt	nt	45.6
CN(C)CCOC1c2ccccc2CSc2ccccc21 (configuration not stated)	nt	nt	-6.8	nt	nt
COc1ccc(NC(=O)c2ccc(-c3csc(C)n3)cc2)cc1	nt	nt	36.9	nt	nt
COc1cc(CN(C(=S)NCC(=O)NC2CC2)C2CCCC2)cc(OC)c1OC	-4.3	16.9	-2.4	1	nt
COc1ccc(C(=O)Nc2cccc(OC(=O)c3ccc(C)c(C)c3)c2)cc1	2.8	21.4	7.0	1	22.1
Nc1[nH]n(-c2ccccc2)c(=O)c1N=Nc1ccc2c(c1)OCCO2	75.8*	44.8	55.4*	0.2	42.4
CC1CCCN(C(=O)COC(=O)c2cc([N+](=O)[O-])ccc2N2CCOCC2)C1 (configuration not stated)	nt	nt	-1.7	nt	nt
COc1ccc(NC(=O)c2cc(S(=O)(=O)N3CCCC3)ccc2OC)cc1	nt	nt	-4.8	nt	nt
CCCCCc1ccc(OCCCC[n+]2ccc(C)cc2)c(CCCCC)c1	1.2	26.7	46.3	1	9.4
c1ccc(CCNc2ccnc3cc4ccccc4cc23)cc1	0.6	26.9	32.9	1	19.5
O=C(CSc1nnc(NC(=O)c2cccc(F)c2)s1)NCc1ccco1	nt	nt	24.0	nt	nt
CC(=O)N1CCN(C(=O)COc2ccccc2C(=O)Nc2ccccc2)CC1	-3.3	5.2	-0.3	1	7.5
CCNC(=O)CN(c1ccccc1)S(=O)(=O)c1ccc(Cl)cc1	-6.6	-4.5	-3.6	1.1	0.6
CCCCCc1ccc(OCCCC[n+]2cccc(C)c2)c(CCCCC)c1	-5.8	21.4	20.6	1.1	26.9
O=C(CSc1nnc(-c2ccc(S(=O)(=O)N3CCCC3)cc2)o1)NCc1ccccc1	-3.8	9.9	16.8	1	nt

Source: PubChem
